The source made the active and inactive calls. No cut-off for these calls is given here.
Legend:
[1] = target: Serine/threonine-protein kinase pim-3 (Homo sapiens) (UniProt Q86V86); test: Inhibition of human recombinant His6-tagged PIM3 expressed in Sf21 cells using RSRHSSYPAGT as substrate at 10 uM after 30 mins
[2] = target: Dual specificity tyrosine-phosphorylation-regulated kinase 3 (Homo sapiens) (UniProt O43781); test: Inhibition of human recombinant GST-tagged DYRK3 expressed in Escherichia coli using KKISGRLSPIMTEQ as substrate at 1 uM after 30 mins
Sequence of Dual specificity tyrosine-phosphorylation-regulated kinase 3 (Homo sapiens) (O43781 whole entry): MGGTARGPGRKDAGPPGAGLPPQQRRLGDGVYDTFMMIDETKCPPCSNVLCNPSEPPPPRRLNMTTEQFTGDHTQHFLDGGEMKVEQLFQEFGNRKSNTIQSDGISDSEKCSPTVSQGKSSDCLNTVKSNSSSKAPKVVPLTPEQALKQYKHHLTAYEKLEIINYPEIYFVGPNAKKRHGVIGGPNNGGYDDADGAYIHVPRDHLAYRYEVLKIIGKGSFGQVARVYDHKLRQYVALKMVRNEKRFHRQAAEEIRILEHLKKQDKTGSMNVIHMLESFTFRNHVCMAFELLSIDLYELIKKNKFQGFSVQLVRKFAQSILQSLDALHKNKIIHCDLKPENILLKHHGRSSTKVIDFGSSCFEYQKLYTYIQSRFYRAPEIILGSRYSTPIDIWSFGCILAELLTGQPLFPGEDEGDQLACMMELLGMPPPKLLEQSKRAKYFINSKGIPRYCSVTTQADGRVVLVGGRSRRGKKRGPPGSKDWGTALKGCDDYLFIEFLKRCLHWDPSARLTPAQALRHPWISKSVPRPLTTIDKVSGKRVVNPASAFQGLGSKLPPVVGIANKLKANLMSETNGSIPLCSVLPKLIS

[3] = target: Casein kinase II subunit alpha' (Mus musculus) (UniProt O54833); test: Binding affinity to CK2 alpha' subunit in mouse HT22 cell lysate by Western blot analysis; format: cell-free; conditions: HT-22
Sequence of Casein kinase II subunit alpha' (Mus musculus) (O54833 whole entry): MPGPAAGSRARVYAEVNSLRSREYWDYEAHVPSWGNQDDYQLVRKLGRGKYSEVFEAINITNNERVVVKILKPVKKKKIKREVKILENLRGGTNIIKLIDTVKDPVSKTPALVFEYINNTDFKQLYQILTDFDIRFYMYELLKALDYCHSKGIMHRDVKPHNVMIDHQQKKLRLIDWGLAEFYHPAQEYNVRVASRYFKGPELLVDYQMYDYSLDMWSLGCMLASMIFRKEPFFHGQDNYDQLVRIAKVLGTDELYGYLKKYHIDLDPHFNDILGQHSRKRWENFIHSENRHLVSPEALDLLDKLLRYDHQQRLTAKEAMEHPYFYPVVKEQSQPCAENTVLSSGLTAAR
Method in brief: (§1)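 Bead pull-down from HT22 cell or mouse brain extracts, with ethanolamine beads lacking ligand as control. Specificity was tested by adding excess free inhibitor to the extracts before binding.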

[4] = target: Casein kinase II subunit alpha (Mus musculus) (UniProt Q60737); test: Binding affinity to CK2 alpha subunit in mouse HT22 cell lysate by Western blot analysis; format: cell-free; conditions: HT-22; method in brief: as §1
Sequence of Casein kinase II subunit alpha (Mus musculus) (Q60737 whole entry): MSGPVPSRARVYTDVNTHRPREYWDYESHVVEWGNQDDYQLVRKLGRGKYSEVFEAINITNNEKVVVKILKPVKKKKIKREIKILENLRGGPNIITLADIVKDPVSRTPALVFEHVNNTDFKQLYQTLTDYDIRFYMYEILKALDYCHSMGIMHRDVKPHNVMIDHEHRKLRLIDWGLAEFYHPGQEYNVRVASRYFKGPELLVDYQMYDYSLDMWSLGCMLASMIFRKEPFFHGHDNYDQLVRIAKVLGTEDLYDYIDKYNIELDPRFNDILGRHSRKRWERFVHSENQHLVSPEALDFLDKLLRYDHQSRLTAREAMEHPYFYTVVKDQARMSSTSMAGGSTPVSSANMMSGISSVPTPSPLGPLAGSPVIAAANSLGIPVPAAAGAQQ

[5] = target: 1-phosphatidylinositol 3-phosphate 5-kinase (Mus musculus) (UniProt Q9Z1T6); test: Binding affinity to phosphatidylinositol-3-phosphate 5-kinase type 3 in mouse HT22 cell lysate by Western blot analysis; format: cell-free; conditions: HT-22; method in brief: as §1
Sequence of 1-phosphatidylinositol 3-phosphate 5-kinase (Mus musculus) (Q9Z1T6 whole entry): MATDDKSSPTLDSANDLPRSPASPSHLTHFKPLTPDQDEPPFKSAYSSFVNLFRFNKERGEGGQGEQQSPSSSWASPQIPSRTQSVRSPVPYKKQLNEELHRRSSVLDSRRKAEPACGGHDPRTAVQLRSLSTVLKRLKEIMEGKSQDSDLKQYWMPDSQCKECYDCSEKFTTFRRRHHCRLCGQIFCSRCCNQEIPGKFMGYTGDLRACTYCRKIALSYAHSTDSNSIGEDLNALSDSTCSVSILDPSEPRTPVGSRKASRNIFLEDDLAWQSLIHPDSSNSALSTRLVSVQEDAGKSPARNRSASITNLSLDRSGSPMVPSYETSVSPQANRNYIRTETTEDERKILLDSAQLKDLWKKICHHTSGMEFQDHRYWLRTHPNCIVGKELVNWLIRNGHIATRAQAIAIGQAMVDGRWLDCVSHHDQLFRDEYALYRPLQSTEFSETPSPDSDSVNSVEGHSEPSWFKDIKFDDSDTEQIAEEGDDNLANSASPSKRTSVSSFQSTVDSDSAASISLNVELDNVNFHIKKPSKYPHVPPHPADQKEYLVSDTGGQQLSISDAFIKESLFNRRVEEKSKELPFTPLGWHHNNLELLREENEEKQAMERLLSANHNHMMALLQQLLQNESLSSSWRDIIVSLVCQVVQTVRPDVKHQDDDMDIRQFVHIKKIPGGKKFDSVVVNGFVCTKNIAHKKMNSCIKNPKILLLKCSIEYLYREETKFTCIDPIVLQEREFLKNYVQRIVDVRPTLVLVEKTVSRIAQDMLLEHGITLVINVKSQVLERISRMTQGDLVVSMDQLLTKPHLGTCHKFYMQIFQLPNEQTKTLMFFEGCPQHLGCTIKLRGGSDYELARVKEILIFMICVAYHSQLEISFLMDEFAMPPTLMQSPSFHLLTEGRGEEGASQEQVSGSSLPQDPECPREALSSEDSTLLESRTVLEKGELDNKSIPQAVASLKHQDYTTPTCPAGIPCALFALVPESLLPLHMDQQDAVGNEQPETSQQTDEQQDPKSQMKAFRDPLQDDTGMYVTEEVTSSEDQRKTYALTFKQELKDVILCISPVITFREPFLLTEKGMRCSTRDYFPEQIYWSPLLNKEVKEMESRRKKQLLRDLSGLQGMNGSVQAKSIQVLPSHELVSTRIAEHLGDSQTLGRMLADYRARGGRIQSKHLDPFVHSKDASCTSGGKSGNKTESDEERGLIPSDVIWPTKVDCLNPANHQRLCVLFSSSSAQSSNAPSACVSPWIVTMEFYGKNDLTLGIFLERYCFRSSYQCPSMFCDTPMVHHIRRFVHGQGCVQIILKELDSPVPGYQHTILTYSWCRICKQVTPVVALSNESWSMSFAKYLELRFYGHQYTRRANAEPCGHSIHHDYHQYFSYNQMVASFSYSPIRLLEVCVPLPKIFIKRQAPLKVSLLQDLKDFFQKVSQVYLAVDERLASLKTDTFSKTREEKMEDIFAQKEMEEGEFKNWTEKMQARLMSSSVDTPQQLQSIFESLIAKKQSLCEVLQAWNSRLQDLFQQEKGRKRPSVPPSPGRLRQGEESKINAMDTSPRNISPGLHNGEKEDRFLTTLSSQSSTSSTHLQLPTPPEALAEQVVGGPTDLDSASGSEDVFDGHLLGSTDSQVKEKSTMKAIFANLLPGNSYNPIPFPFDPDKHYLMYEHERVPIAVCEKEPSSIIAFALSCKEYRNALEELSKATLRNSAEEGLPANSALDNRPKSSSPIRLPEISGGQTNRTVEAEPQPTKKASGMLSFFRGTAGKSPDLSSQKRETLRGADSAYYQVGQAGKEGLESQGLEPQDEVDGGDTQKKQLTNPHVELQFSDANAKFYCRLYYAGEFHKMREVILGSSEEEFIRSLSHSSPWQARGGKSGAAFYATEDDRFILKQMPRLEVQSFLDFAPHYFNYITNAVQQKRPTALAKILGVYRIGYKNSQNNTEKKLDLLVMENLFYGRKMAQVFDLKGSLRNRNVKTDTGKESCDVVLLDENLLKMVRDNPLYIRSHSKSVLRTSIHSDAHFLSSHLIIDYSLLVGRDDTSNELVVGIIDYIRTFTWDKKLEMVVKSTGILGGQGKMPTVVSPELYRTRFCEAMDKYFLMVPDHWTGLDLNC

HT-22 [6] = test: Downregulation of DYRK1A expression in mouse HT22 cells after 4 hrs by Western blot analysis; format: functional, cell-based
[7] = target: Dual specificity protein kinase CLK3 (Homo sapiens, UniProt P49761); test: Binding affinity to CLK3
Sequence of Dual specificity protein kinase CLK3 (P49761 whole entry): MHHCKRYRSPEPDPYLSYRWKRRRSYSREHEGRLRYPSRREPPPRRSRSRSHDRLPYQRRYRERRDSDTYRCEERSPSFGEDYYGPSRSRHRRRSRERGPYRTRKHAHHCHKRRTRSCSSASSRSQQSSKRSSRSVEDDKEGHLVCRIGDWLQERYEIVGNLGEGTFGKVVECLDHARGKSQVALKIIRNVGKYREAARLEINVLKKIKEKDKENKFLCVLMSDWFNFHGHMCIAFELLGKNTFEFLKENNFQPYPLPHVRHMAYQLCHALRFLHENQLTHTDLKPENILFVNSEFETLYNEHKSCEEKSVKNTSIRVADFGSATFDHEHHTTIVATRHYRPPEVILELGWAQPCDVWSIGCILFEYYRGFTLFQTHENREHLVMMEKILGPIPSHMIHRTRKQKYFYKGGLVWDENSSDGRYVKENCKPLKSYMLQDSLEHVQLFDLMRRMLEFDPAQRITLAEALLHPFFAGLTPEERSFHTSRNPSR

[8] = target: 1-phosphatidylinositol 3-phosphate 5-kinase (Mus musculus) (UniProt Q9Z1T6); test: Binding affinity to phosphatidylinositol-3-phosphate 5-kinase type 3 in mouse brain homogenate by Western blot analysis; format: tissue-based; method in brief: as §1
[9] = target: Protein VAC14 homolog (Mus musculus) (UniProt Q80WQ2); test: Binding affinity to VAC14 in mouse HT22 cell lysate by Western blot analysis; format: cell-free; conditions: HT-22; method in brief: as §1
HT-22 [10] = test: Inhibition of GSK3 isolated from mouse HT22 cells; format: cell-free
[11] = target: Dual specificity tyrosine-phosphorylation-regulated kinase 3 (Homo sapiens) (UniProt O43781); test: Inhibition of human recombinant GST-tagged DYRK3 expressed in Escherichia coli using KKISGRLSPIMTEQ as substrate at 10 uM after 30 mins
[12] = Inhibition of Plasmodium falciparum recombinant GSK3 expressed in Escherichia coli using YRRAAVPPSPSLSRHSSPHQ-phosphoS-EDEEE as substrate and [gamma33P]ATP after 30 mins by scintillation counting
Method in brief: (§2)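 Panel of purified kinases (recombinant from several species plus native enzymes), each assayed radiometrically over a range of inhibitor concentrations; IC50 in μM calculated from the dose-response curves.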

[13] = target: Homeodomain-interacting protein kinase 1 (Homo sapiens, UniProt Q86Z02); test: Binding affinity to HIPK1
[14] = target: Dual specificity protein kinase CLK2 (Mus musculus, UniProt O35491); test: Inhibition of mouse recombinant GST-tagged CLK2 expressed in Escherichia coli using GRSRSRSRSRSR as substrate and [gamma33P]ATP after 30 mins by scintillation counting; method in brief: as §2
Sequence of Dual specificity protein kinase CLK2 (O35491 whole entry): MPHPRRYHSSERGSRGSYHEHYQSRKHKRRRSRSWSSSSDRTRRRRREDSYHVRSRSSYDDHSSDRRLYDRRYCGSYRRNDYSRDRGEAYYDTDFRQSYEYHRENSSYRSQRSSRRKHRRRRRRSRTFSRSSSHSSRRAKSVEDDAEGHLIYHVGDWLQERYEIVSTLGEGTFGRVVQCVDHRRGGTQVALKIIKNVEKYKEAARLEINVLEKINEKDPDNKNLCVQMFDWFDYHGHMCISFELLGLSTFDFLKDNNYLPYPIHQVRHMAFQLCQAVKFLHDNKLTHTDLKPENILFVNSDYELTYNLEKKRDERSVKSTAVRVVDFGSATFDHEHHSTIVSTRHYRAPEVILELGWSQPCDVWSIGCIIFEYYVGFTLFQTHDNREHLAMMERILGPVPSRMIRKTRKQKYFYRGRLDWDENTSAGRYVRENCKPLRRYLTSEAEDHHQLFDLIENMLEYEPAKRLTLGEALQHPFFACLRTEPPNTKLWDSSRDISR

[15] = target: Casein kinase II subunit beta (Mus musculus, UniProt P67871); test: Binding affinity to […] in mouse brain homogenate after 3 hrs by competition affinity chromatographic analysis; format: tissue-based
Sequence of Casein kinase II subunit beta (P67871 whole entry): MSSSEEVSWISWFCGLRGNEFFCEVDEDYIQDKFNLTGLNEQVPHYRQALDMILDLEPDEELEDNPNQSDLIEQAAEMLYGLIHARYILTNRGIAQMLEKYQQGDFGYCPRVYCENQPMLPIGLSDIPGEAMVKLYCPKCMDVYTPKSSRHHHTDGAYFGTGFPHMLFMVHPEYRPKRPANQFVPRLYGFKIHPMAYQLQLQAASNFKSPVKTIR
Method in brief: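 Mouse brain lysate applied to a KinAffinity matrix of mixed immobilized broad-spectrum kinase inhibitors at highest loading density, with increasing concentrations of free inhibitor added. […] Separate titrations of the immobilized ligands gave BC50 values.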

[16] = target: Serine/threonine-protein kinase TAO1 (Homo sapiens, UniProt Q7L7X3); test: Binding affinity to TAOK1

O=C1NC(Nc2ccccc2)=N/C1=C\c1ccc2c(c1)OCO2
inhibition [1]: Active | inhibition [2]: Active | Activity [3]: Active | Activity [4]: Active | Activity [5]: Active | Activity (HT-22 [6]): inactive | Kd [7]: 1100 nM | Activity [8]: Active | Activity [9]: Active | inhibition (HT-22 [10]): inactive | inhibition [11]: Active | IC50 [12]: > 10000 nM | Kd [13]: 320 nM | IC50 [14]: 720 nM | Kd(free) [15]: 382 nM | Kd [16]: 1700 nM
